This passage reports ΔTm and IC50 results from ChEMBL document CHEMBL4477233, “Discovery of novel TAOK2 inhibitor scaffolds from high-throughput screening” (Bioorg Med Chem Lett, 2016).

Assay [1] concerns the target MAP kinase p38 (Homo sapiens) (UniProt O15264+Q15759+Q16539+P53778). Nature of the assay: Binding affinity to p38 (unknown origin) assessed as change in melting temperature at 1 uM by SYPRO orange dye-based DSF analysis. It counts as protein assay. The gist of the method:
(§1)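 Differential scanning fluorimetry: each compound's melting-temperature shift (ΔTm, °C) was measured on the kinase protein. Compounds giving a TAOK2 ΔTm above 0.5 °C were also run against p38 and ASK1. Selectivity (ΔΔTm) was taken as the TAOK2 ΔTm minus the p38 or ASK1 ΔTm.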
Background: In DSF a fluorescence change marks the thermal transition of the protein.

The target of assay [2] is T1, Mitogen-activated protein kinase kinase kinase 5 (Homo sapiens) (UniProt Q99683).
T1 sequence (whole entry): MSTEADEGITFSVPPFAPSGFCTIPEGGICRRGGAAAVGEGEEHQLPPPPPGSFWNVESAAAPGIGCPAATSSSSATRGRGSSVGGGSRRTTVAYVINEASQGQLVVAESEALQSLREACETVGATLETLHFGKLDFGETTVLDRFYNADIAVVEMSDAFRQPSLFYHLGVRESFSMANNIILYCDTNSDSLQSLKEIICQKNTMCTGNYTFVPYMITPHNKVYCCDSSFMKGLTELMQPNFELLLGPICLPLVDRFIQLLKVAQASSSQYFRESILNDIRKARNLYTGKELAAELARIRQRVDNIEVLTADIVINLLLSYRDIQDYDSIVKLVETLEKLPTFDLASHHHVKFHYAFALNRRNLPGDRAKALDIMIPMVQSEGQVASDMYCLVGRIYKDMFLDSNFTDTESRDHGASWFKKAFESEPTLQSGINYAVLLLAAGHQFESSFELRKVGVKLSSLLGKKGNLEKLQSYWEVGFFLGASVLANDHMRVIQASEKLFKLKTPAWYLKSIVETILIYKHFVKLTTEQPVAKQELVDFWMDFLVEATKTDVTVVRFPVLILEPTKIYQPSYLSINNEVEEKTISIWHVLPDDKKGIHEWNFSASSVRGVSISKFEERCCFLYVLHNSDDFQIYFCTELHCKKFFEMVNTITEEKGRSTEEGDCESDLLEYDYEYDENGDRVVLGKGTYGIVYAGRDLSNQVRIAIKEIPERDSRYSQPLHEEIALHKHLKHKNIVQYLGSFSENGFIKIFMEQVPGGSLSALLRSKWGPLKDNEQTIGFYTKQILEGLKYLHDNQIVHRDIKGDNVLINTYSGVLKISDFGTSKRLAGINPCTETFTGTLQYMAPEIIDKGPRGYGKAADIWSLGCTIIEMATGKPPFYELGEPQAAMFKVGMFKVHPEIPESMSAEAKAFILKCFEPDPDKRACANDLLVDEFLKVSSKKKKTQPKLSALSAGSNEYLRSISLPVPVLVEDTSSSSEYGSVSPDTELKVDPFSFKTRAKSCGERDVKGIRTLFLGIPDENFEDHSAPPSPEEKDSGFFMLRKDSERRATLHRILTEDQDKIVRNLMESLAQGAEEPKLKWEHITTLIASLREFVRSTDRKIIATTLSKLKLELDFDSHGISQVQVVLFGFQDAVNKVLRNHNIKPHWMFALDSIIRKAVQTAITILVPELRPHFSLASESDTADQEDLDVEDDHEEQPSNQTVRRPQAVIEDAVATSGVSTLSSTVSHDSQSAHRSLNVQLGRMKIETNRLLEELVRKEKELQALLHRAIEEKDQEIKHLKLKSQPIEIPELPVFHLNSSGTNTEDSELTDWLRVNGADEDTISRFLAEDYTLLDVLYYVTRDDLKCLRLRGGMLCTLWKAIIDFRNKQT
Nature of the assay: Binding affinity to ASK1 (unknown origin) assessed as change in melting temperature at 1 uM by SYPRO orange dye-based DSF analysis. Summed up: as §1

The target in assay [3] is T2, Serine/threonine-protein kinase TAO2 (Rattus norvegicus) (UniProt Q9JLS3).
T2 sequence (whole entry): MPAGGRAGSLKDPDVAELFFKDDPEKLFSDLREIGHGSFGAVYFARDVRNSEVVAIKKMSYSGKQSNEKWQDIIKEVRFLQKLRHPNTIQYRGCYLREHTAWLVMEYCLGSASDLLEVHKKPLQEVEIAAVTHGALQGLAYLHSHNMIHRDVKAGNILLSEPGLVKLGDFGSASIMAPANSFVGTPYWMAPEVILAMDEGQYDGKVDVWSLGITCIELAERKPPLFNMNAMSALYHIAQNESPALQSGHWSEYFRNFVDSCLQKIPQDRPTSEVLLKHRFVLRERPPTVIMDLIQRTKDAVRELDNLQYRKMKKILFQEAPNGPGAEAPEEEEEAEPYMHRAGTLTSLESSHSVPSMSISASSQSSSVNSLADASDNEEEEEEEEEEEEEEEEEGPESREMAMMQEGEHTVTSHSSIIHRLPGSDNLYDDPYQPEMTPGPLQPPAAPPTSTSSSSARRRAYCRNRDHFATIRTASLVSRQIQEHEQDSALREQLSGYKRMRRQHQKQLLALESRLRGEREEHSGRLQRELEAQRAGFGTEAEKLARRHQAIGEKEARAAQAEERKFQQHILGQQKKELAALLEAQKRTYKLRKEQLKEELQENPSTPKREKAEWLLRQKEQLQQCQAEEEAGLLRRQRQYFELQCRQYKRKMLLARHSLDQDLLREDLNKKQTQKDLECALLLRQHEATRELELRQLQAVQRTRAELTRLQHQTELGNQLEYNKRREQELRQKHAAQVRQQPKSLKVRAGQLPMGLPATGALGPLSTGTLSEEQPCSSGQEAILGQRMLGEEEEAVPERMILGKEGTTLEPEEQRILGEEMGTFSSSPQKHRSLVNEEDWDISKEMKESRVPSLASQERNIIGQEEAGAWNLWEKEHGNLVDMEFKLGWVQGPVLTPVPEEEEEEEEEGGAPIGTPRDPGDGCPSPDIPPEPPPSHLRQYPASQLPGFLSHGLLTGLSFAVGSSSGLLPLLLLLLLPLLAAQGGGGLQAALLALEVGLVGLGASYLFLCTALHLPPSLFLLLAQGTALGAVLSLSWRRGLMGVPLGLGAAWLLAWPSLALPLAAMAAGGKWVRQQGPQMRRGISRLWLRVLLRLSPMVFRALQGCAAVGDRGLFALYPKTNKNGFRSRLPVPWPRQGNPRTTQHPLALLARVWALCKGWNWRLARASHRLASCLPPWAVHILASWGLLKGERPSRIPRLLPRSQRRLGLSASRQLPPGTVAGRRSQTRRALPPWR
As to the kind of experiment: Binding affinity to rat TAOK2 (1 to 320 residues) expressed in Baculovirus/insect cell expression system assessed as change in melting temperature at 1 uM by SYPRO orange dye-based DSF analysis. The gist of the method: as §1

In assay [4] the target is T3, Serine/threonine-protein kinase TAO2 (Rattus norvegicus, UniProt Q9JLS3).
T3 sequence (Q9JLS3 whole entry): T2 sequence (whole entry)
As to the kind of experiment: Inhibition of rat TAOK2 (1 to 320 residues) expressed in Baculovirus/insect cell expression system assessed as remaining activity using MBP as substrate and [32P]ATP measured after 10 mins by Kinase-Glo assay. For orientation: In Kinase-Glo more light means more ATP remaining.

Structures are written as SMILES.

As for `CS(=O)(=O)c1ccc2nc(NC(=O)CCCOc3ccc(Cl)cc3)sc2c1`, the results for the ΔTm in assay [1], in assay [2] and in assay [3] were 2 °C, 1.2 °C and 1.3 °C, respectively.
For the compound `O=C(O)c1cc(-c2ccc(-c3ccccc3[N+](=O)[O-])o2)nc2ccc3ccccc3c12`, the ΔTm came out at 1.5 °C in assay [1], 1.7 °C in assay [2] and 2.2 °C in assay [3]. Moreover, in assay [4], the IC50 amounted to 3 µM.
With `CCOCCCn1c(=S)[nH]c2cc(C(=O)NCC3COc4ccccc4O3)ccc2c1=O` (stereo not given), the ΔTm in assay [1] was determined as 2 °C; in assay [2], 2.1 °C; in assay [3], 2 °C. In addition, the IC50 in assay [4] is 1.3 to 1.4 µM.
Consider `Cc1ccc(NCCCC(=O)N/N=C/c2cc(Br)cc(Br)c2O)cc1`, for which the results for the ΔTm in assay [1], in assay [2] and in assay [3] were 1.3 °C, 1.2 °C and 1.6 °C, respectively. Moreover, the IC50 in assay [4] came to 6 µM.
The matching figures for `c1cc2[nH]c3c(c2c2nonc12)CCCC3`: 2 °C, 0 °C, 1.2 °C and 3 µM.
For `Cc1ccc(C(=O)CSc2nnc(-c3ccncc3)[nH]2)c(C)c1`, the ΔTm in assay [1] came to 0 °C; in assay [2] it was 0.4 °C; in assay [3] it was 0.7 °C. Further, the IC50 in assay [4] turned out to be 5 µM.
For the compound `O=C(NCC1COc2ccccc2O1)c1ccc(NC(=O)c2ccco2)cc1` (stereo not given), the figures for the ΔTm in assay [1], in assay [2] and in assay [3] were 2.2 °C, 1.2 °C and 1.6 °C, respectively. Moreover, the IC50 in assay [4] was determined as 2 µM.
`CCC(=O)Nc1nc(C)c(-c2csc(Nc3cc(OC)ccc3OC)n2)s1`: the ΔTm was found to be 2.8 °C in assay [1], 2.7 °C in assay [2] and 3 °C in assay [3].

One may read the ΔTm as the shift of the melting midpoint relative to a reference. A word on the IC50: it is the midpoint of a concentration-inhibition curve.
